Assays:
[1] = Plasma pharmacokinetics, single ascending dose; format: in vivo, human; details: for Tmax / half-life / AUC(0-inf) / AUC(0-t) / Cmax / Vd/F: human, plasma
[2] = Plasma pharmacokinetics, multiple ascending dose; format: in vivo, human; details: for Tmax / AUC(0-t) / Cmax / half-life: human, plasma, oral; for AUC(0-t) / Cmax / half-life: mean (CV %); for half-life: t½, 5 days
[3] = Adverse events / TEAEs, SAD cohort; format: in vivo, human
[4] = Adverse events / TEAEs, older adult; format: in vivo, human
[5] = system: platelet levels; assay: Platelet levels; format: in vivo, human
Outline: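 Young volunteers took the test compound or placebo orally once daily for 5 days, 0.2–4 mg/day; older adults took 2.5 mg/day. Platelets were counted in hematology safety blood samples at preset timepoints through 264 h and at follow-up, as % change from baseline. The MID limit included >50% platelet drop or grade ≥1 thrombocytopenia in >50% of active, not placebo, subjects. EC50 and EC80 came from a nonlinear exposure–response fit.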

[6] = molecular target: KDM1A (Homo sapiens, UniProt O60341); assay: Chemoprobe-based KDM1A target engagement in PBMCs; format: in vivo
[7] = 28-day GLP toxicology study in rats; details: rat, in vivo, oral
[8] = Neuropsychological assessments; format: in vivo, human; details: SAD, MAD, or CSF cohorts
Outline: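 Tests were VAS, LSEQ, WCST and Sternberg, run within the neurological evaluation. The trial was single-centre, randomized, double-blind and placebo-controlled in healthy volunteers. Dosing was oral: single doses of 0.2–4 mg (young males), 5 daily doses of 0.2–4 mg/day (young males and females), or 2.5 mg/day for 5 days (older adults). Assessments followed the scheduled timepoints.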

[9] = Safety and tolerability, all study stages; format: in vivo, human
[10] = Rodent models: therapeutic effect versus hematopoietic impact; format: in vivo; details: rodents
[11] = Elderly cohort, active treatment, 5 days, n = 3

Nc1nnc(CN[C@@H]2C[C@H]2c2ccc(OCc3ccccc3)cc2)o1 [vafidemstat]
Variability, overall coefficient of variation ([1]; SAD and MAD cohorts, plasma PK): ≤ 30%
Tmax ([1]; both, oral): 0.5 to 2 h
half-life ([1]; both, oral): 20 to 30 h
AUC(0-inf) ([1]; male, po, 0.2 mg): 30.9 ng·h/mL
AUC(0-t) ([1]; male, po, 0.2 mg): 28 ng·h/mL
Cmax ([1]; male, po, 0.2 mg): 1.11 ng/mL
Tmax ([1]; male, po, 0.2 mg): 2.75 h
Vd/F ([1]; male, po, 0.2 mg): 260 L
half-life ([1]; male, po, 0.2 mg): 28 h
AUC(0-inf) ([1]; male, po, 0.6 mg): 90.7 ng·h/mL
AUC(0-t) ([1]; male, po, 0.6 mg): 83.3 ng·h/mL
Cmax ([1]; male, po, 0.6 mg): 3.21 ng/mL
Tmax ([1]; male, po, 0.6 mg): 1.83 h
Vd/F ([1]; male, po, 0.6 mg): 256 L
half-life ([1]; male, po, 0.6 mg): 27 h
AUC(0-inf) ([1]; male, po, 1.5 mg): 428 ng·h/mL
AUC(0-t) ([1]; male, po, 1.5 mg): 297 ng·h/mL
Cmax ([1]; male, po, 1.5 mg): 11.9 ng/mL
Tmax ([1]; male, po, 1.5 mg): 0.92 h
Vd/F ([1]; male, po, 1.5 mg): 213 L
half-life ([1]; male, po, 1.5 mg): 41 h
AUC(0-inf) ([1]; male, po, 2.5 mg): 438 ng·h/mL
AUC(0-t) ([1]; male, po, 2.5 mg): 402 ng·h/mL
Cmax ([1]; male, po, 2.5 mg): 18.8 ng/mL
Tmax ([1]; male, po, 2.5 mg): 1.58 h
Vd/F ([1]; male, po, 2.5 mg): 203 L
half-life ([1]; male, po, 2.5 mg): 25 h
AUC(0-inf) ([1]; male, po, 4 mg): 568 ng·h/mL
AUC(0-t) ([1]; male, po, 4 mg): 550 ng·h/mL
Cmax ([1]; male, po, 4 mg): 38 ng/mL
Tmax ([1]; male, po, 4 mg): 1.71 h
Vd/F ([1]; male, po, 4 mg): 204 L
half-life ([1]; male, po, 4 mg): 20 h
Pharmacokinetic profiles, young versus older adult populations ([2]; 2.5 mg/day): did not differ significantly
Tmax ([2]; both, 0.2 mg/day): 5.1 h
AUC(0-t) ([2]; both, 0.2 mg/day, AUC0–t (D1), MAD 0.2 mg/day, day 1, young): 18.7 ng·h/mL
AUC(0-t) ([2]; both, 0.2 mg/day, AUC0–t,ss (D5), MAD 0.2 mg/day, day 5, young): 37.7 ng·h/mL
Cmax ([2]; both, 0.2 mg/day, Cmax (D1), MAD 0.2 mg/day, day 1, young): 1.28 ng/mL
Cmax ([2]; both, 0.2 mg/day, Cmax,ss (D5), MAD 0.2 mg/day, day 5, young): 2.32 ng/mL
half-life ([2]; both, 0.2 mg/day, MAD 0.2 mg/day, young): 22 h
Tmax ([2]; both, 0.6 mg/day): 2.25 h
AUC(0-t) ([2]; both, 0.6 mg/day, AUC0–t (D1), MAD 0.6 mg/day, day 1, young): 50.6 ng·h/mL
AUC(0-t) ([2]; both, 0.6 mg/day, AUC0–t,ss (D5), MAD 0.6 mg/day, day 5, young): 114 ng·h/mL
Cmax ([2]; both, 0.6 mg/day, Cmax (D1), MAD 0.6 mg/day, day 1, young): 3.69 ng/mL
Cmax ([2]; both, 0.6 mg/day, Cmax,ss (D5), MAD 0.6 mg/day, day 5, young): 7.65 ng/mL
half-life ([2]; both, 0.6 mg/day, MAD 0.6 mg/day, young): 22 h
Tmax ([2]; both, 1 mg/day): 1.83 h
Tmax ([2]; both, 1.5 mg/day): 1.17 h
AUC(0-t) ([2]; both, 1.5 mg/day, AUC0–t (D1), MAD 1.5 mg/day, day 1, young): 138 ng·h/mL
AUC(0-t) ([2]; both, 1.5 mg/day, AUC0–t,ss (D5), MAD 1.5 mg/day, day 5, young): 299 ng·h/mL
Cmax ([2]; both, 1.5 mg/day, Cmax (D1), MAD 1.5 mg/day, day 1, young): 11.3 ng/mL
Cmax ([2]; both, 1.5 mg/day, Cmax,ss (D5), MAD 1.5 mg/day, day 5, young): 23.6 ng/mL
half-life ([2]; both, 1.5 mg/day, MAD 1.5 mg/day, young): 22 h
Tmax ([2]; both, 2.5 mg/day): 2.17 h
AUC(0-t) ([2]; both, 2.5 mg/day, AUC0–t (D1), MAD 2.5 mg/day, day 1, young): 292 ng·h/mL
AUC(0-t) ([2]; both, 2.5 mg/day, AUC0–t,ss (D5), MAD 2.5 mg/day, day 5, young): 634 ng·h/mL
AUC(0-t) ([2]; both, 2.5 mg/day, AUC0–t,ss (D5), MAD older adult 2.5 mg/day, day 5): 442 ng·h/mL
Cmax ([2]; both, 2.5 mg/day, Cmax (D1), MAD 2.5 mg/day, day 1, young): 26.6 ng/mL
Cmax ([2]; both, 2.5 mg/day, Cmax,ss (D5), MAD 2.5 mg/day, day 5, young): 49.9 ng/mL
half-life ([2]; both, 2.5 mg/day, MAD 2.5 mg/day, young): 22 h
half-life ([2]; both, 2.5 mg/day, MAD older adult 2.5 mg/day): 23 h
Tmax ([2]; both, 4 mg/day): 1.33 h
AUC(0-t) ([2]; both, 4 mg/day, AUC0–t (D1), MAD 4.0 mg/day, day 1, young): 564 ng·h/mL
AUC(0-t) ([2]; both, 4 mg/day, AUC0–t,ss (D5), MAD 4.0 mg/day, day 5, young): 994 ng·h/mL
Cmax ([2]; both, 4 mg/day, Cmax (D1), MAD 4.0 mg/day, day 1, young): 56 ng/mL
Cmax ([2]; both, 4 mg/day, Cmax,ss (D5), MAD 4.0 mg/day, day 5, young): 110 ng/mL
half-life ([2]; both, 4 mg/day, MAD 4.0 mg/day, young): 20 h
Tmax ([2]; 2.5 mg/day): 2.33 h
AUC(0-t) ([2]; 2.5 mg/day, AUC0–t (D1), MAD older adult 2.5 mg/day, day 1): 258 ng·h/mL
Cmax ([2]; 2.5 mg/day, Cmax (D1), MAD older adult 2.5 mg/day, day 1): 24.3 ng/mL
Cmax ([2]; 2.5 mg/day, Cmax,ss (D5), MAD older adult 2.5 mg/day, day 5): 41 ng/mL
Number of treatment-related AEs ([3]; SAD stage, subjects receiving vafidemstat): 12
Number of TEAEs (% of total TEAEs): Headache ([3]; SAD, 0.2 mg, n = 6): 1 (7.7) n (%)
Number of TEAEs (% of total TEAEs): Total ([3]; SAD, 0.2 mg, n = 6): 1 (7.7) n (%)
Number of TEAEs (% of total TEAEs): Euphoric mood ([3]; SAD, 0.6 mg, n = 6): 1 (7.7) n (%)
Number of TEAEs (% of total TEAEs): Feeling hot ([3]; SAD, 0.6 mg, n = 6): 1 (7.7) n (%)
Number of TEAEs (% of total TEAEs): Headache ([3]; SAD, 0.6 mg, n = 6): 1 (7.7) n (%)
Number of TEAEs (% of total TEAEs): Total ([3]; SAD, 0.6 mg, n = 6): 3 (23.1) n (%)
Number of TEAEs (% of total TEAEs): Musculoskeletal stiffness ([3]; SAD, 1.5 mg, n = 6): 1 (7.7) n (%)
Number of TEAEs (% of total TEAEs): Paresthesia ([3]; SAD, 1.5 mg, n = 6): 1 (7.7) n (%)
Number of TEAEs (% of total TEAEs): Total ([3]; SAD, 1.5 mg, n = 6): 2 (15.4) n (%)
Number of TEAEs (% of total TEAEs): Abdominal discomfort ([3]; SAD, 2.5 mg, n = 6): 1 (7.7) n (%)
Number of TEAEs (% of total TEAEs): Asthenia ([3]; SAD, 2.5 mg, n = 6): 1 (7.7) n (%)
Number of TEAEs (% of total TEAEs): Dry mouth ([3]; SAD, 2.5 mg, n = 6): 1 (7.7) n (%)
Number of TEAEs (% of total TEAEs): Total ([3]; SAD, 2.5 mg, n = 6): 3 (23.1) n (%)
Number of TEAEs (% of total TEAEs): Blunted affect ([3]; SAD, 4.0 mg, n = 6): 1 (7.7) n (%)
Number of TEAEs (% of total TEAEs): Euphoric mood ([3]; SAD, 4.0 mg, n = 6): 1 (7.7) n (%)
Number of TEAEs (% of total TEAEs): Headache ([3]; SAD, 4.0 mg, n = 6): 1 (7.7) n (%)
Number of TEAEs (% of total TEAEs): Total ([3]; SAD, 4.0 mg, n = 6): 3 (23.1) n (%)
Number of TEAEs (% of total TEAEs): Asthenia [4, 11]: 1 (4.8) n (%)
Number of TEAEs (% of total TEAEs): Blunted effect [4, 11]: 1 (4.8) n (%)
Number of TEAEs (% of total TEAEs): Feeling cold [4, 11]: 1 (4.8) n (%)
Number of TEAEs (% of total TEAEs): Gait disturbance [4, 11]: 1 (4.8) n (%)
Number of TEAEs (% of total TEAEs): Headache [4, 11]: 3 (14.3) n (%)
Number of TEAEs (% of total TEAEs): Musculoskeletal stiffness [4, 11]: 1 (4.8) n (%)
Number of TEAEs (% of total TEAEs): Palpitations [4, 11]: 1 (4.8) n (%)
Number of TEAEs (% of total TEAEs): Total [4, 11]: 10 (47.6) n (%)
Number of TEAEs (% of total TEAEs): Vertigo [4, 11]: 1 (4.8) n (%)
Number of treatment-related TEAEs ([4]; MAD stage in older adult volunteers, with vafidemstat): 10
Maximum tolerated dose ([5]; MAD, 5 days): 2.5 mg/day
Minimum intolerable dose (MID) as defined per protocol ([5]; MAD, 5 days): 4 mg/day
Platelet levels ([5]; any SAD dose level or up to MAD dose III (1.0 mg/day)): no variations
Platelet level drops from baseline versus exposure ([5]; at Cmax,ss of ~ 100 ng/mL and AUCss of ~ 1000 ng·h/mL): ~ 50%
Maximum KDM1A TE values ([6]; MAD, at 108 h after first dose (12 h after last dose), PBMCs): up to 90%
KDM1A binding in PBMCs ([6]; SAD and MAD): dose-dependent manner
Maximum KDM1A TE ([6]; SAD cohorts, 4 mg, at 12 h, PBMCs): around 80%
KDM1A TE peak versus plasma exposure ([6]; at Cmax,ss of ~ 30 ng/mL and AUCss of ~ 500 ng·h/mL): ~ 90%
KDM1A TE ([6]; older adult population, evaluable sample from a single individual): 85.6%
NOAEL at 28 days [7]: 0.2 mg/kg
Sleeping or awakening patterns (LSEQ) [8]: did not disrupt sleeping or awakening patterns
Somnolence and potential for abuse (VAS) [8]: did not provoke somnolence or reveal a potential for abuse
WCST or Sternberg test ([8]; any dose level or parameter): No significant differences
Serious adverse events (SAEs) ([9]; during the study): No SAEs
Changes over time in hematological, biochemical, urinalysis parameters, vital signs, ECG values ([9]; planned SAD or MAD (including older adult) cohorts): No significant changes
Number of AEs reported by subjects receiving vafidemstat ([9]; three study stages (SAD, MAD, older adult), 120 AEs in total): 90
Number of TEAEs possibly or probably related to the study drug ([9]; volunteers treated with vafidemstat, three study stages, 108 TEAEs in total): 79
Window between the therapeutic effect and hematopoietic impact [10]: 30 fold

— paper PMC7985749 (CNS Drugs, 2021)
